PMI activator = activators of human PMI, primary screen, biochemical, fluorescence intensity, near-Km mannose 6-phosphate; 190,000 tested, 0.005% active; activation factor at 20 µM; purified human PMI, coupled resazurin fluorescence, 20 min; stronger effect = higher value; 1 = vehicle control, 0 substrate-free wells; AID 1214, 2008;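 active = activation factor of 2 or more at 20 µM, relative to plate controls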
Target sequence (P34949 whole entry, looked up): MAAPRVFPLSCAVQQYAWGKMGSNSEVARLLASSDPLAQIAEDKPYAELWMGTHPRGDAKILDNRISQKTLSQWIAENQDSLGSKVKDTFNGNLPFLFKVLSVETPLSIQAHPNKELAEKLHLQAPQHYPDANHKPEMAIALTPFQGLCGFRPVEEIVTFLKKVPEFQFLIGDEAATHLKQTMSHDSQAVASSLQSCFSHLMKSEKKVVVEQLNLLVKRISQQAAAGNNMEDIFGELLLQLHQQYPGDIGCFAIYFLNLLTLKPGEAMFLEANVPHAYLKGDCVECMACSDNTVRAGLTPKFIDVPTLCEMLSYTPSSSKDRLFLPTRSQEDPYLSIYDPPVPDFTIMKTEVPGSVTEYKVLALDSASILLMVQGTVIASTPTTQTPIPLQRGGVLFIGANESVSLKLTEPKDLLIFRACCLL
G6PDH CS = L. mesenteroides G6PDH inhibitors, counter-screen for G6PDH-coupled screening assays, biochemical, Leuconostoc mesenteroides enzyme; glucose-6-phosphate dehydrogenase [Leuconostoc mesenteroides]; Purified L. mesenteroides G6PDH, diaphorase/resazurin coupled fluorescence, 45 min; inhibition, % at 5 µM; 200,000 tested, 0.12% active; AID 1020, 2008; in the data active = inhibition above about 50%
DTT redox prof = compounds producing H2O2 with reducing agent – biochemical, NIH compound library profiling, artefact control for MLSCN library redox annotation, primary screen; DTT-dependent redox cycling H2O2, phenol red/HRP absorbance; 100% = 100 µM peroxide control, 0% = buffer; activation, % at 10 µM; 200,000 tested, 0.03% active; AID 878, 2007;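 active = activation of at least 50% relative to the plate's high and low controls in the primary single-dose screen; inactive = activation below 50%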;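 note: compound incubated with DTT at 0.8 mM final as the reducing agent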
Diaph inh CS = diaphorase inhibitors and chemical oxidizers, primary screen, counter-screen for diaphorase-coupled primary assays, biochemical, uHTS, resorufin fluorescence; diaphorase resazurin-to-resorufin fluorescence, NADH, 16 min; bacterial (C. kluyveri) enzyme, not human; inhibition, % at 20 µM; 190,000 tested, 0.69% active; AID 1217, 2008;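 active = primary screen inhibition at 20 µM above a set limit, cut at about 50% in these data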
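Assay system: diaphorase enzyme from Clostridium kluyveri. Quantity: enzyme working solution with 0.14 U/mL diaphorase. Schedule: reaction incubation of 16 min at room temperature. Technique: resorufin fluorescence, excitation 544 nm, emission 590 nm. Controls: No-NADH positive control and DMSO neutral control.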
PMI act hi M6P = human PMI activators, high substrate, primary screen, biochemical, fluorescence intensity, near-saturating mannose 6-phosphate. Mannose-6-phosphate isomerase (Homo sapiens), P34949. coupled PMI enzyme assay, resazurin fluorescence, 20 min; stronger effect = higher value; 1 = untreated enzyme, 0 = substrate-free blank. activation factor at 20 µM. 190,000 tested, 0.34% active;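 active = activation factor of 2 or more at 20 µM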
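assay system = human phosphomannose isomerase with PGI, G6PDH, diaphorase coupling enzymes | quantity = 15 ng/mL PMI | incubation = enzyme reaction with compound 20 min at room temperature | medium = HEPES pH 7.4 buffer with MgCl2 and Tween-20 | compound dosing = one concentration, 20 µM, in 1% DMSO | measured by = Diaphorase-driven resazurin-to-resorufin fluorescence, excitation 544, emission 590 nm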
Diaphorase act = compounds boosting diaphorase resazurin reduction – biochemical, uHTS, resorufin fluorescence, counter-screen for diaphorase-coupled primary assays, primary screen; AID 1229, 2008; 190,000 tested, 0.005% active; Diaphorase/resazurin coupled assay, 16 min; stronger effect = higher value; 1 = vehicle wells, 0 = NADH-free wells; activation factor at 20 µM;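 active = diaphorase activity raised at least twofold by the compound at 20 µM; inactive = activation factor below 2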
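Test system: Clostridium kluyveri diaphorase, purified enzyme; input: enzyme 0.07 U/mL final; buffer or medium: 50 mM HEPES pH 7.4 with 4.542 mM MgCl2, 0.005% Tween 20; also added: 0.114 mM NADH and 0.1 mM resazurin, final amounts; schedule: 16 min enzyme reaction, ambient temperature; technique: fluorescence of resorufin, 544 nm excitation, 590 nm emission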
Of the large screens only hits and unclear results are named; the others gave an inactive call. A selection: hits, their analogues and other compounds. The true share with any hit is near 1.1%.

COc1cc(CN2CCN(Cc3ccc(C)cc3)C(CCO)C2)cc(OC)c1O (stereo unspecified)	G6PDH CS 58
Cc1ccc(CN=C(Nc2ccccc2)NC2CCCCC2)cc1	none
CCOC(=O)C(C)On1c(-c2cccc(Cl)c2)nc2ccc([N+](=O)[O-])cc21 (stereo unspecified)	PMI act hi M6P 2
CC(C)Nc1nnc(SCC(=O)Nc2ccc3c(c2)C(=O)c2ccccc2C3=O)s1	Diaph inh CS 52
CN(CCO)c1cc(N2CCC3(CC2)OCCO3)c2nonc2c1[N+](=O)[O-]	none
C/C(=N\Nc1ccc(F)cc1F)c1ccc(F)cc1	PMI act hi M6P 2.4
COc1ccc(S(=O)(=O)N2CCC(C(=O)NCc3cccs3)CC2)cc1	none
Cc1c(C(=O)NCCCN2CCOCC2)oc2c1C1(CCC2)SCCS1	none
COc1ccc(S(=O)(=O)N2CCCCCC2)cc1N(C)S(=O)(=O)c1ccc(C)cc1	none
CCN(CC)c1ccc(C=C(c2nnnn2-c2ccc(C)cc2)c2nnnn2-c2ccc(C)cc2)cc1	none
O=C(O)c1ccc(/C=N/NC(=S)NCCN2CCOCC2)cc1	none
COc1cc(C(=S)N2CCN(c3ccccc3Cl)CC2)cc(O)c1O	Diaph inh CS 61
CNc1ccc(Br)cc(C(=O)/C=C/c2ccc(OC)cc2OC)c1=O	none
COc1ccccc1N/N=C/c1ccc2c(c1)OCO2	PMI act hi M6P 2.3
CCO[C@@H]1OC(C(=O)N2CCN(Cc3ccc4c(c3)OCO4)CC2)=C[C@H](c2cn(C(C)=O)c3ccccc23)[C@H]1CCCO	Diaph inh CS 56
CC(=O)OCCCNc1cc(Sc2ccc(C)cc2)c2nonc2c1[N+](=O)[O-]	none
COc1ccc(/C=N/NC(=O)c2nn(-c3ccc(C)c(C)c3)c(=O)c3ccccc23)cc1	none
Nc1ccc2c(c1)COC2=O	none
CCCN1CCC(=NNc2ccc(C(=O)O)cc2)CC1	PMI act hi M6P 3
O=C(CSc1nnc(NC2CCCCC2)s1)Nc1ccc2c(c1)C(=O)c1ccccc1C2=O	none
CC/C(=N\NC(=S)Nc1cc(C)ccc1C)c1ccc(OC(F)F)cc1	none
Cc1occc1C(=O)N/N=C/c1cnn(C)c1C	Diaph inh CS 60
C/C(=N\Nc1cccc2cccnc12)c1ccc(C)cc1	PMI act hi M6P 2.1
COc1ccc(NC(=O)CCc2nc3ccccc3[nH]2)cc1	none
O=C(O)c1ccc(N/N=C/c2ccc(F)c(F)c2)cc1	none
CC(=O)OCCCNc1cc(Sc2nc3ccccc3s2)c2nonc2c1[N+](=O)[O-]	Diaph inh CS 62
CCCCCCCCCCCCCCCC[n+]1ccc(C(N)=O)cc1	none
S=C(NNc1ccc2ccccc2c1)NC1CCCCC1	none
Cc1ccc2nc(N3C(=O)C(O)=C(C(=O)c4cc5ccccc5o4)C3c3cccs3)sc2c1 (stereo unspecified)	PMI act hi M6P 2
OCC1(Cc2ccccc2)CCCN(Cc2c[nH]c3ccccc23)C1 (stereo unspecified)	none
Cc1csc(NS(=O)(=O)c2cccc([N+](=O)[O-])c2)n1	Diaph inh CS 67.3
CCOc1ccc(C2Nc3cccc4cccc(c34)N2)cc1OC	Diaph inh CS 65
Cc1ccc2cccc(OC(=O)/C=C\c3ccccc3)c2n1	G6PDH CS 50.9
CC(=O)C1=C(c2ccccc2)NC(=O)NC1c1ccc(O)c(O)c1 (stereo unspecified)	Diaph inh CS 54
Cn1c(=O)c(C(=S)NC(=O)C2CC2)c(N)n(Cc2ccccc2)c1=O	Diaph inh CS 66
Cc1ccc(C(c2nnnn2Cc2ccccc2)N2CCN(Cc3ccccc3)CC2)cc1 (stereo unspecified)	Diaph inh CS 79
CCCCCCCCCCCCCCCC[n+]1ccc(/C=N/O)cc1	Diaphorase act 2
C/C(=N\Nc1cccc(Cl)c1)c1ccncc1	PMI act hi M6P 2.3
